Experimental data published in ChEMBL document CHEMBL1255494, “In vivo comparison of the pharmacodynamic targets for echinocandin drugs against Candida species” (Antimicrob Agents Chemother, 2010).
≈ marks a conversion by molar mass, not a printed value. *1 amine or outer side, *2 acyl side, *3 side chain or, on linkers, in order; H or OH if unused. Where a SMILES comes first, the peptide text is derived from it. Bridges are numbered along the chain shown (N, C = ends). [ ]: non-standard residue; d: D form. The star is where a group is joined. pTerphenylCO(4''-OnC5H11) = CCCCCOc1ccc(-c2ccc(-c3ccc(C(=O)*)cc3)cc2)cc1; Orn(4R-OH,5R-OH) = O=C([C@H](C[C@@H](O)[C@@H](O)N[*:3])N[*:1])[*:2]; hTyr(3S-OH,4S-OH) = N[C@H](C(=O)O)[C@H](O)[C@@H](O)c1ccc(O)cc1; Pro(3S-OH,4S-Me) = C[C@H]1CN[C@H](C(=O)O)[C@H]1O; Hyp = O=C(O)[C@@H]1C[C@@H](O)CN1

Experiments:
[1] = AUC (0 to 24 hrs) in Candida albicans infected neutropenic ICR Swiss mouse at 5 mg/kg, ip; format: ADME, organism-based; design: time < 24 hr, dose 5 mg/kg, route intraperitoneal; conditions: plasma
Procedure, shortened: (§1)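 Neutropenic female ICR Swiss mice (cyclophosphamide sc at 150 mg/kg on day −4, 100 mg/kg on day −1 and day +2) infected iv via tail vein with Candida; single ip doses of 5, 20 or 80 mg/kg. Serum drawn from 3 mice per time point at eight time points and assayed by microbiologic assay (C. albicans K1) or […]. Noncompartmental analysis; AUC by trapezoidal rule.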

[2] = Ratio of AUC (0 to 24 hrs) in Candida glabrata infected neutropenic ICR Swiss mouse to MIC for Candida glabrata at static dose after 24 hrs; format: functional
Procedure, shortened: (§2)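 Neutropenic mice were infected iv and treated 2 h later. Four to six ip dose levels (0.078–160 mg/kg) were given every 24 h for 4 days, 3 mice per regimen. Kidney CFU were counted at 96 h. A sigmoid dose-effect model gave the static and 1-log-kill doses relative to burden at therapy start.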

[3] = Ratio of fAUC (0 to 24 hrs) in Candida albicans infected neutropenic ICR Swiss mouse to MIC for Candida albicans at static dose after 24 hrs; format: functional
[4] = Ratio of fAUC (0 to 24 hrs) in Candida glabrata infected neutropenic ICR Swiss mouse to MIC for Candida glabrata at static dose after 24 hrs; format: functional
[5] = Ratio of fAUC (0 to 24 hrs) in Candida parapsilosis infected neutropenic ICR Swiss mouse to MIC for Candida parapsilosis at static dose after 24 hrs; format: functional
[6] = Ratio of AUC (0 to 24 hrs) in Candida albicans infected neutropenic ICR Swiss mouse to MIC for Candida albicans at 1 log kill dose after 24 hrs; format: functional; procedure, shortened: as §2
[7] = Ratio of AUC (0 to 24 hrs) in Candida glabrata infected neutropenic ICR Swiss mouse to MIC for Candida glabrata at 1 log kill dose after 24 hrs; format: functional; procedure, shortened: as §2
[8] = Ratio of fAUC (0 to 24 hrs) in Candida albicans infected neutropenic ICR Swiss mouse to MIC for Candida albicans at 1 log kill dose after 24 hrs; format: functional
[9] = Ratio of fAUC (0 to 24 hrs) in Candida parapsilosis infected neutropenic ICR Swiss mouse to MIC for Candida parapsilosis at 1 log kill dose after 24 hrs; format: functional
[10] = test system: Nakaseomyces glabratus; test: Fungistatic activity against Candida glabrata infected in neutropenic ICR Swiss mouse after 24 hrs; format: functional
Procedure, shortened: (§3)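 Female ICR Swiss mice, neutropenic via cyclophosphamide s.c. (150 mg/kg day −4, 100 mg/kg day −1 and day +2), infected by tail-vein injection of clinical isolates 2 h before therapy. Intraperitoneal dosing every 24 h for 4 days, 4–6 dose levels from 0.078 to 160 mg/kg, 3 mice per regimen. Kidney CFU counted at 96 h. Sigmoid dose-effect fit gives static dose and 1 log kill dose relative to burden at start of therapy.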

[11] = test system: Candida parapsilosis; test: Fungistatic activity against Candida parapsilosis infected in neutropenic ICR Swiss mouse after 24 hrs; format: functional; procedure, shortened: as §3
[12] = test system: Candida albicans; test: Antifungal activity against Candida albicans infected in ICR Swiss mouse assessed as log reduction in bacterial count […]; format: functional; procedure, shortened: as §3
[13] = test system: Candida albicans; test: Antifungal activity against Candida albicans infected in ICR Swiss mouse; format: functional; procedure, shortened: as §3
[14] = test system: Nakaseomyces glabratus; test: Antifungal activity against Candida glabrata infected in ICR Swiss mouse; format: functional; procedure, shortened: as §3
[15] = test system: Candida albicans; test: Antifungal activity against Candida albicans 98-210 after 24 hrs; format: functional; conditions: 98-210, 24 h
Procedure, shortened: (§4)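 Broth microdilution per CLSI M27-A3 in RPMI 1640; inoculum 0.5 × 10³ to 2.5 × 10³ cells/ml, 35°C. […] Three separate occasions in duplicate, mean reported; C. krusei ATCC 6258 and C. parapsilosis ATCC 22019 as daily QC.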

[16] = test system: Candida albicans; test: Antifungal activity against Candida albicans 580 after 24 hrs; format: functional; conditions: Candida albicans, 580, 24 h; procedure, shortened: as §4
[17] = test system: Candida albicans; test: Antifungal activity against Candida albicans 570 after 24 hrs; format: functional; conditions: Candida albicans, 570, 24 h
Procedure, shortened: (§5)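 MICs by CLSI M27-A3 broth dilution in RPMI 1640, inoculum 0.5 × 10³ to 2.5 × 10³ cells/ml, 35°C. Read visually at 24 h as the lowest concentration giving ≥50% growth reduction versus control. Run on three occasions in duplicate and reported as the mean. C. krusei ATCC 6258 and C. parapsilosis ATCC 22019 served as QC strains.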

[18] = test system: Nakaseomyces glabratus; test: Antifungal activity against Candida glabrata 5592 after 24 hrs; format: functional; conditions: Nakaseomyces glabratus, 5592, 24 h; procedure, shortened: as §4
[19] = test system: Nakaseomyces glabratus; test: Antifungal activity against Candida glabrata 513 after 24 hrs; format: functional; conditions: Nakaseomyces glabratus, 513, 24 h; procedure, shortened: as §4
[20] = test system: Nakaseomyces glabratus; test: Antifungal activity against Candida glabrata 33609 after 24 hrs; format: functional; conditions: Nakaseomyces glabratus, 33609, 24 h; procedure, shortened: as §4
[21] = test system: Nakaseomyces glabratus; test: Antifungal activity against Candida glabrata 32930 after 24 hrs; format: functional; conditions: Nakaseomyces glabratus, 32930, 24 h; procedure, shortened: as §4
[22] = test system: Nakaseomyces glabratus; test: Antifungal activity against Candida glabrata 37661 after 24 hrs; format: functional; conditions: Nakaseomyces glabratus, 37661, 24 h; procedure, shortened: as §5
[23] = test system: Candida parapsilosis; test: Antifungal activity against Candida parapsilosis 20450.096 after 24 hrs; format: functional; conditions: Lodderomyces parapsilosis, 20450.096, 24 h; procedure, shortened: as §5
[24] = test system: Candida parapsilosis; test: Antifungal activity against Candida parapsilosis 20477.078 after 24 hrs; format: functional; conditions: Lodderomyces parapsilosis, 20477.078, 24 h; procedure, shortened: as §5
[25] = test system: Candida parapsilosis; test: Antifungal activity against Candida parapsilosis 20385.079 after 24 hrs; format: functional; conditions: Lodderomyces parapsilosis, 20385.079, 24 h; procedure, shortened: as §5
[26] = test system: Candida parapsilosis; test: Antifungal activity against Candida parapsilosis 20423.072 after 24 hrs; format: functional; conditions: Lodderomyces parapsilosis, 20423.072, 24 h; procedure, shortened: as §5
[27] = test system: Candida parapsilosis; test: Antifungal activity against Candida parapsilosis 20423.078 after 24 hrs; format: functional; conditions: Lodderomyces parapsilosis, 20423.078, 24 h; procedure, shortened: as §5
[28] = test system: Candida parapsilosis; test: Antifungal activity against Candida parapsilosis 20562.03 after 24 hrs; format: functional; conditions: Lodderomyces parapsilosis, 20562.03, 24 h; procedure, shortened: as §5
[29] = test system: Candida parapsilosis; test: Antifungal activity against Candida parapsilosis 20553.009 after 24 hrs; format: functional; conditions: Lodderomyces parapsilosis, 20553.009, 24 h; procedure, shortened: as §5
[30] = test system: Candida parapsilosis; test: Antifungal activity against Candida parapsilosis 20489.085 after 24 hrs; format: functional; conditions: Lodderomyces parapsilosis, 20489.085, 24 h; procedure, shortened: as §4
[31] = test system: Candida parapsilosis; test: Antifungal activity against Candida parapsilosis 20511.092 after 24 hrs; format: functional; conditions: Lodderomyces parapsilosis, 20511.092, 24 h; procedure, shortened: as §5
[32] = test system: Candida parapsilosis; test: Antifungal activity against Candida parapsilosis 20557.012 after 24 hrs; format: functional; conditions: Lodderomyces parapsilosis, 20557.012, 24 h; procedure, shortened: as §5
[33] = test system: Candida orthopsilosis; test: Antifungal activity against Candida orthopsilosis 20577.055 after 24 hrs; format: functional; conditions: Lodderomyces orthopsilosis, 20577.055, 24 h; procedure, shortened: as §5
[34] = test system: Candida parapsilosis; test: Antifungal activity against Candida parapsilosis 20519.069 after 24 hrs; format: functional; conditions: Lodderomyces parapsilosis, 20519.069, 24 h; procedure, shortened: as §5
[35] = test system: Candida parapsilosis; test: Antifungal activity against Candida parapsilosis 20435.057 after 24 hrs; format: functional; conditions: Lodderomyces parapsilosis, 20435.057, 24 h; procedure, shortened: as §5
[36] = AUC (0 to 24 hrs) in Candida albicans infected neutropenic ICR Swiss mouse at 80 mg/kg, ip; format: ADME, organism-based; design: time < 24 hr, dose 80 mg/kg, route intraperitoneal; conditions: plasma; procedure, shortened: as §1
[37] = AUC (0 to 24 hrs) in Candida albicans infected neutropenic ICR Swiss mouse at 20 mg/kg, ip; format: ADME, organism-based; design: time < 24 hr, dose 20 mg/kg, route intraperitoneal; conditions: plasma; procedure, shortened: as §1

Question: Which results are given for `CCCCCOc1ccc(-c2ccc(-c3ccc(C(=O)N[C@H]4C[C@@H](O)[C@@H](O)NC(=O)[C@@H]5[C@@H](O)[C@@H](C)CN5C(=O)[C@H]([C@@H](C)O)NC(=O)[C@H]([C@H](O)[C@@H](O)c5ccc(O)cc5)NC(=O)[C@@H]5C[C@@H](O)CN5C(=O)[C@H]([C@@H](C)O)NC4=O)cc3)cc2)cc1` [ANIDULAFUNGIN] ({pTerphenylCO(4''-OnC5H11)}-[Orn(4R-OH,5R-OH)]T[Hyp][hTyr(3S-OH,4S-OH)]T[Pro(3S-OH,4S-Me)]; lactam 1-C)?
Answer: AUC(0-t) at 24 h [1]: 96 µg·h/mL; Ratio [2]: 1366; Ratio [3]: 27.8; Ratio [4]: 13.7; Ratio [5]: 11.5; Ratio [6]: 9125; Ratio [7]: 3188; Ratio [8]: 91; Ratio [9]: 22; Activity [10]: 21.1 mg/kg; Activity [11]: 51 mg/kg; Activity [12]: 4.25 mg/kg; Emax [13]: 6.9 log10 CFU/kidneys; ED50 ([13]; Candida albicans): 26.1 mg/kg; Emax [14]: 6 log10 CFU/kidneys; ED50 ([14]; Nakaseomyces glabratus): 15.5 mg/kg; MIC [15]: 0.015 mg/L (≈ 0.0132 µM); MIC [16]: 0.015 mg/L (≈ 0.0132 µM); MIC [17]: 0.03 mg/L (≈ 0.0263 µM); MIC [18]: 0.06 mg/L (≈ 0.0526 µM); MIC [19]: 0.06 mg/L (≈ 0.0526 µM); MIC [20]: 0.03 mg/L (≈ 0.0263 µM); MIC [21]: 0.06 mg/L (≈ 0.0526 µM); MIC [22]: 2 mg/L (≈ 1.75 µM); MIC [23]: 1 mg/L (≈ 0.877 µM); MIC [24]: 2 mg/L (≈ 1.75 µM); MIC [25]: 1 mg/L (≈ 0.877 µM); MIC [26]: 1 mg/L (≈ 0.877 µM); MIC [27]: 1 mg/L (≈ 0.877 µM); MIC [28]: 1 mg/L (≈ 0.877 µM); MIC [29]: 2 mg/L (≈ 1.75 µM); MIC [30]: 1 mg/L (≈ 0.877 µM); MIC [31]: 1 mg/L (≈ 0.877 µM); MIC [32]: 0.5 mg/L (≈ 0.438 µM); MIC [33]: 0.5 mg/L (≈ 0.438 µM); MIC [34]: 4 mg/L (≈ 3.51 µM); MIC [35]: 1 mg/L (≈ 0.877 µM); AUC(0-t) at 24 h [36]: 1980 µg·h/mL; AUC(0-t) at 24 h [37]: 382 µg·h/mL
